Experimental data published in ChEMBL document CHEMBL1781932 (J Med Chem, 2011).
In brackets after ≈: the same amount, converted by molar mass.

Assays:
Assay type in all cases: functional
Acinetobacter baumannii = assay: Antimicrobial activity against tetracycline-susceptible Acinetobacter baumannii isolate 110 by CLSI dilution method
Method in brief: (§1)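 Broth microdilution per CLSI in fresh cation-adjusted Mueller Hinton broth, kept at 4 °C before testing, with defibrinated horse blood added as appropriate. Strains were from ATCC. MIC in µg/mL. Runs were accepted when comparator antibiotics against ATCC quality-control strains fell within recommended ranges.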

Staphylococcus aureus [1] = assay: Antimicrobial activity against tetracycline-resistant Staphylococcus aureus isolate 158 harboring tetK gene by CLSI dilution method
Escherichia coli [2] = assay: Antimicrobial activity against tetracycline-susceptible Escherichia coli isolate 107 by CLSI dilution method; method in brief: as §1
Streptococcus pneumoniae [3] = assay: Antimicrobial activity against tetracycline-resistant Streptococcus pneumoniae isolate 160 harboring tetM gene by CLSI dilution method
Enterococcus faecalis [4] = assay: Antimicrobial activity against tetracycline-resistant Enterococcus faecalis isolate 159 harboring […] gene by CLSI dilution method
Enterobacter cloacae = assay: Antimicrobial activity against tetracycline-susceptible Enterobacter cloacae isolate 108 by CLSI dilution method; method in brief: as §1
Staphylococcus aureus [5] = assay: Antimicrobial activity against methicillin-, tetracycline-resistant Staphylococcus aureus isolate 161 harboring tetM gene by CLSI dilution method
Enterococcus faecalis [6] = assay: Antimicrobial activity against tetracycline-susceptible Enterococcus faecalis isolate 103 by CLSI dilution method; method in brief: as §1
Klebsiella pneumoniae [7] = assay: Antimicrobial activity against tetracycline-resistant Klebsiella pneumoniae isolate 153 harboring tetA gene by CLSI dilution method
Streptococcus pneumoniae [8] = assay: Antimicrobial activity against tetracycline-susceptible Streptococcus pneumoniae isolate 106 by CLSI dilution method; method in brief: as §1
Staphylococcus aureus [9] = assay: Antimicrobial activity against tetracycline-susceptible Staphylococcus aureus isolate 101 by CLSI dilution method
Klebsiella pneumoniae [10] = assay: Antimicrobial activity against tetracycline-susceptible Klebsiella pneumoniae isolate 109 by CLSI dilution method; method in brief: as §1
Pseudomonas aeruginosa = assay: Antimicrobial activity against tetracycline-susceptible Pseudomonas aeruginosa isolate 111 by CLSI dilution method; method in brief: as §1
Escherichia coli [11] = assay: Antimicrobial activity against tetracycline-resistant Escherichia coli isolate 155 harboring tetA gene by CLSI dilution method

Row | Structure (SMILES) | MIC (Acinetobacter baumannii) | MIC (Staphylococcus aureus [1]) | MIC (Escherichia coli [2]) | MIC (Streptococcus pneumoniae [3]) | MIC (Enterococcus faecalis [4]) | MIC (Enterobacter cloacae) | MIC (Staphylococcus aureus [5]) | MIC (Enterococcus faecalis [6]) | MIC (Klebsiella pneumoniae [7]) | MIC (Streptococcus pneumoniae [8]) | MIC (Staphylococcus aureus [9]) | MIC (Klebsiella pneumoniae [10]) | MIC (Pseudomonas aeruginosa) | MIC (Escherichia coli [11])
1 | CN(C)c1c2c(c(O)c3cc(CN4CCC4)ccc13)C(=O)C1=C(O)[C@]3(O)C(=O)C(C(N)=O)=C(O)[C@@H](N(C)C)[C@@H]3C[C@@H]1C2 | 1 µg/mL (≈ 1.73 µM) | 0.0625 µg/mL (≈ 0.108 µM) | 2 µg/mL (≈ 3.47 µM) | 0.125 µg/mL (≈ 0.217 µM) | 2 µg/mL (≈ 3.47 µM) | 8 µg/mL (≈ 13.9 µM) | 2 µg/mL (≈ 3.47 µM) | 0.125 µg/mL (≈ 0.217 µM) | 16 µg/mL (≈ 27.7 µM) | < 0.0156 µg/mL | 1 µg/mL (≈ 1.73 µM) | 4 µg/mL (≈ 6.94 µM) | 32 µg/mL (≈ 55.5 µM) | 
2 | CN(C)Cc1ccc2c(N(C)C)c3c(c(O)c2c1)C(=O)C1=C(O)[C@]2(O)C(=O)C(C(N)=O)=C(O)[C@@H](N(C)C)[C@@H]2C[C@@H]1C3 | 16 µg/mL (≈ 28.3 µM) | 0.25 µg/mL (≈ 0.443 µM) | 2 µg/mL (≈ 3.54 µM) | 0.25 µg/mL (≈ 0.443 µM) | 2 µg/mL (≈ 3.54 µM) | 32 µg/mL (≈ 56.7 µM) | 2 µg/mL (≈ 3.54 µM) | 0.25 µg/mL (≈ 0.443 µM) |  | < 0.0156 µg/mL | 0.25 µg/mL (≈ 0.443 µM) | 8 µg/mL (≈ 14.2 µM) | > 32 µg/mL | 
3 | CN(C)[C@@H]1C(O)=C(C(N)=O)C(=O)[C@@]2(O)C(O)=C3C(=O)c4c(c(Cl)c5ccc(CN6CCC6)cc5c4O)C[C@H]3C[C@@H]12 | 2 µg/mL (≈ 3.52 µM) | 1 µg/mL (≈ 1.76 µM) | 2 µg/mL (≈ 3.52 µM) | 0.5 µg/mL (≈ 0.88 µM) | 2 µg/mL (≈ 3.52 µM) | 8 µg/mL (≈ 14.1 µM) | 2 µg/mL (≈ 3.52 µM) | 0.25 µg/mL (≈ 0.44 µM) | 8 µg/mL (≈ 14.1 µM) |  | 1 µg/mL (≈ 1.76 µM) | 4 µg/mL (≈ 7.04 µM) | > 32 µg/mL | 16 µg/mL (≈ 28.2 µM)
4 | CCNCc1ccc2c(F)c3c(c(O)c2c1)C(=O)C1=C(O)[C@]2(O)C(=O)C(C(N)=O)=C(O)[C@@H](N(C)C)[C@@H]2C[C@@H]1C3 | 1 µg/mL (≈ 1.85 µM) |  | 1 µg/mL (≈ 1.85 µM) |  | 2 µg/mL (≈ 3.71 µM) | 2 µg/mL (≈ 3.71 µM) | 2 µg/mL (≈ 3.71 µM) | 0.25 µg/mL (≈ 0.463 µM) | 8 µg/mL (≈ 14.8 µM) | 0.0313 µg/mL (≈ 0.058 µM) | 0.5 µg/mL (≈ 0.927 µM) | 4 µg/mL (≈ 7.41 µM) | 16 µg/mL (≈ 29.7 µM) | 8 µg/mL (≈ 14.8 µM)
5 | CCCNc1c2c(c(O)c3cc(CN4CCC4)ccc13)C(=O)C1=C(O)[C@]3(O)C(=O)C(C(N)=O)=C(O)[C@@H](N(C)C)[C@@H]3C[C@@H]1C2 | 16 µg/mL (≈ 27.1 µM) | 4 µg/mL (≈ 6.77 µM) | 16 µg/mL (≈ 27.1 µM) | 2 µg/mL (≈ 3.39 µM) | 16 µg/mL (≈ 27.1 µM) | > 32 µg/mL |  | 4 µg/mL (≈ 6.77 µM) | > 32 µg/mL | 0.5 µg/mL (≈ 0.846 µM) | 4 µg/mL (≈ 6.77 µM) | 32 µg/mL (≈ 54.2 µM) | > 32 µg/mL | > 32 µg/mL
6 | CN(C)[C@@H]1C(O)=C(C(N)=O)C(=O)[C@@]2(O)C(O)=C3C(=O)c4c(cc5ccc(-c6cccnc6)cc5c4O)C[C@H]3C[C@@H]12 | > 32 µg/mL |  | > 32 µg/mL | > 32 µg/mL | 0.25 µg/mL (≈ 0.462 µM) | > 32 µg/mL | 1 µg/mL (≈ 1.85 µM) | 0.5 µg/mL (≈ 0.923 µM) | > 32 µg/mL | > 32 µg/mL | 1 µg/mL (≈ 1.85 µM) | > 32 µg/mL | > 32 µg/mL | > 32 µg/mL
7 | CN(C)[C@@H]1C(O)=C(C(N)=O)C(=O)[C@@]2(O)C(O)=C3C(=O)c4c(c(F)c5ccc(CNC6CC6)cc5c4O)C[C@H]3C[C@@H]12 | 0.25 µg/mL (≈ 0.453 µM) |  | 2 µg/mL (≈ 3.63 µM) |  | 2 µg/mL (≈ 3.63 µM) | 4 µg/mL (≈ 7.25 µM) | 2 µg/mL (≈ 3.63 µM) | 0.5 µg/mL (≈ 0.907 µM) | 8 µg/mL (≈ 14.5 µM) | 0.0625 µg/mL (≈ 0.113 µM) |  | 4 µg/mL (≈ 7.25 µM) | > 32 µg/mL | 8 µg/mL (≈ 14.5 µM)
8 | CCCNCc1ccc2c(OC)c3c(c(O)c2c1)C(=O)C1=C(O)[C@]2(O)C(=O)C(C(N)=O)=C(O)[C@@H](N(C)C)[C@@H]2C[C@@H]1C3 | 1 µg/mL (≈ 1.77 µM) | 0.0625 µg/mL (≈ 0.11 µM) | 1 µg/mL (≈ 1.77 µM) | 0.125 µg/mL (≈ 0.221 µM) | 2 µg/mL (≈ 3.54 µM) | 1 µg/mL (≈ 1.77 µM) | 2 µg/mL (≈ 3.54 µM) | 0.125 µg/mL (≈ 0.221 µM) |  | 0.0156 µg/mL (≈ 0.0276 µM) | 0.25 µg/mL (≈ 0.442 µM) | 1 µg/mL (≈ 1.77 µM) | 16 µg/mL (≈ 28.3 µM) | 8 µg/mL (≈ 14.1 µM)
9 | CN(C)c1c2c(c(O)c3cc(CN4CCCC4)ccc13)C(=O)C1=C(O)[C@]3(O)C(=O)C(C(N)=O)=C(O)[C@@H](N(C)C)[C@@H]3C[C@@H]1C2 | 16 µg/mL (≈ 27.1 µM) | 0.5 µg/mL (≈ 0.846 µM) | 2 µg/mL (≈ 3.39 µM) |  | 2 µg/mL (≈ 3.39 µM) | 16 µg/mL (≈ 27.1 µM) | 2 µg/mL (≈ 3.39 µM) | 0.25 µg/mL (≈ 0.423 µM) | 32 µg/mL (≈ 54.2 µM) | < 0.0156 µg/mL | 0.5 µg/mL (≈ 0.846 µM) |  | > 32 µg/mL | 8 µg/mL (≈ 13.5 µM)
10 | COc1cccc2c(O)c3c(cc12)C[C@H]1C[C@H]2[C@H](N(C)C)C(O)=C(C(N)=O)C(=O)[C@@]2(O)C(O)=C1C3=O | 32 µg/mL (≈ 64.7 µM) |  | > 32 µg/mL | 4 µg/mL (≈ 8.09 µM) | 1 µg/mL (≈ 2.02 µM) | > 32 µg/mL | 0.5 µg/mL (≈ 1.01 µM) | 0.5 µg/mL (≈ 1.01 µM) | > 32 µg/mL | 2 µg/mL (≈ 4.04 µM) |  | > 32 µg/mL | > 32 µg/mL | > 32 µg/mL
11 | CN(C)[C@@H]1C(O)=C(C(N)=O)C(=O)[C@@]2(O)C(O)=C3C(=O)c4c(cc5ccc(CN6CCCCC6)cc5c4O)C[C@H]3C[C@@H]12 | 1 µg/mL (≈ 1.78 µM) | 0.5 µg/mL (≈ 0.89 µM) | 2 µg/mL (≈ 3.56 µM) | 0.25 µg/mL (≈ 0.445 µM) | 2 µg/mL (≈ 3.56 µM) | 8 µg/mL (≈ 14.2 µM) | 2 µg/mL (≈ 3.56 µM) | 0.5 µg/mL (≈ 0.89 µM) | 8 µg/mL (≈ 14.2 µM) | 0.125 µg/mL (≈ 0.223 µM) | 0.5 µg/mL (≈ 0.89 µM) | 8 µg/mL (≈ 14.2 µM) | > 32 µg/mL | 
12 | CN(C)c1ccc(O)c2c1C[C@H]1C[C@H]3[C@H](N(C)C)C(O)=C(C(N)=O)C(=O)[C@@]3(O)C(O)=C1C2=O [MINOCYCLINE] | 0.0625 µg/mL (≈ 0.137 µM) | 0.0313 µg/mL (≈ 0.0684 µM) | 0.5 µg/mL (≈ 1.09 µM) | 2 µg/mL (≈ 4.37 µM) | 16 µg/mL (≈ 35 µM) | 2 µg/mL (≈ 4.37 µM) | 8 µg/mL (≈ 17.5 µM) |  | 8 µg/mL (≈ 17.5 µM) | < 0.0156 µg/mL | 0.0625 µg/mL (≈ 0.137 µM) |  | 16 µg/mL (≈ 35 µM) | 8 µg/mL (≈ 17.5 µM)
13 | CN(C)[C@@H]1C(O)=C(C(N)=O)C(=O)[C@@]2(O)C(O)=C3C(=O)c4c(cc5ccc(CN6CCCC6)cc5c4O)C[C@H]3C[C@@H]12 | 1 µg/mL (≈ 1.83 µM) | 0.25 µg/mL (≈ 0.457 µM) | 1 µg/mL (≈ 1.83 µM) | 0.125 µg/mL (≈ 0.228 µM) | 2 µg/mL (≈ 3.65 µM) | 4 µg/mL (≈ 7.3 µM) | 2 µg/mL (≈ 3.65 µM) | 0.25 µg/mL (≈ 0.457 µM) | 4 µg/mL (≈ 7.3 µM) | 0.0625 µg/mL (≈ 0.114 µM) | 0.5 µg/mL (≈ 0.913 µM) |  | > 32 µg/mL | 
14 | CN(C)c1cccc2c(O)c3c(cc12)C[C@H]1C[C@H]2[C@H](N(C)C)C(O)=C(C(N)=O)C(=O)[C@@]2(O)C(O)=C1C3=O | 16 µg/mL (≈ 31.5 µM) | 1 µg/mL (≈ 1.97 µM) |  | 8 µg/mL (≈ 15.8 µM) | 2 µg/mL (≈ 3.94 µM) | > 32 µg/mL | 2 µg/mL (≈ 3.94 µM) | 1 µg/mL (≈ 1.97 µM) | > 32 µg/mL | 4 µg/mL (≈ 7.88 µM) | 1 µg/mL (≈ 1.97 µM) | > 32 µg/mL | > 32 µg/mL | > 32 µg/mL
